Common to all, as to type: functional
For experiment [1], the system named is Mycobacterium avium. The experiment is described as follows: Minimum inhibitory concentration against Mycobacterium avium (ATCC 25291). The essentials:
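Alamar blue microplate assay in 7H9GC. BCG or M. avium ATCC 25291 at 2.5 × 10⁵ CFU/mL final, exposed to compound at 100, 50, 10 and 1 µg/mL in triplicate. Reagent added after 6+ days once growth controls turned pink, read after 24 h visually and by fluorescence. MIC₉₀ taken as the lowest concentration giving ~90% growth inhibition.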

In experiment [2] the test system is Mycobacterium avium. As to the kind of experiment: Inhibition of growth of Mycobacterium avium (ATCC 25291) was determined using microplate alamar blue assay at 2 ug/mL concentration with compound dissolved in DMSO.
Experiment [3] has as its system Mycobacterium avium. The experiment is described as follows: Inhibition of growth of Mycobacterium avium (ATCC 25291) was determined using microplate alamar blue assay at 10 ug/mL concentration with compound dissolved in DMSO. The gist of the method:
(§1)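 MABA in 7H9GC medium; M. bovis BCG or M. avium ATCC 25291 frozen inocula at 2.5 × 10⁵ CFU/mL final, 100× DMSO stocks diluted into medium. Incubated 6 days, then alamar blue plus 20% Tween-80 added once bacteria-only wells turned pink, read 24 h later by fluorescence. % inhibition = […]. Triplicate wells, three experiments, mean reported.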
(In general: The colour change of resazurin is a common sign of viable cells or microbes.)

Experiment [4] concerns Mycobacterium avium. As to the kind of experiment: Inhibition of growth of Mycobacterium avium (ATCC 25291) was determined using microplate alamar blue assay at 50 ug/mL concentration with compound dissolved in DMSO. The gist of the method: as §1
Experiment [5] has as its system Mycobacterium avium. The experiment is described as follows: Inhibition of growth of Mycobacterium avium (ATCC 25291) was determined using microplate alamar blue assay at 100 ug/mL concentration with compound dissolved in DMSO. The gist of the method: as §1

In brackets after ≈: the same amount, converted by molar mass.

As a reminder, the MIC90 is the lowest concentration that inhibits either 90% of growth or 90% of the strains tested, depending on the study. A low value points to greater potency. A word on the inhibition: it is the change of the read-out against control, counted positive when it falls. On to `CC[C@H]1OC(=O)[C@H](C)[C@@H](O[C@H]2C[C@@](C)(OC)[C@@H](O)[C@H](C)O2)[C@H](C)[C@@H](O[C@@H]2O[C@H](C)C[C@H](N(C)C)[C@H]2O)[C@](C)(OC)C[C@@H](C)C(=O)[C@H](C)[C@@H](O)[C@]1(C)O` [CLARITHROMYCIN], for which the MIC90 in the experiment on Mycobacterium avium [1] worked out at 2 µg/mL (≈ 2.67 µM). The inhibition at 2 µg/mL in the experiment with Mycobacterium avium [2] worked out at 95%.

On to `CCCCCCCCC#Cc1cn([C@H]2C[C@H](O)[C@@H](CO)O2)c(=O)nc1N`, for which the inhibition at 10 µg/mL in the experiment with Mycobacterium avium [3] came to 20%. Besides, the inhibition at 50 µg/mL in the experiment on Mycobacterium avium [4] was determined as 50%. In the experiment with Mycobacterium avium [5], the inhibition at 100 µg/mL worked out at 75%.

As for `CCCCCCCCCCC#Cc1cn([C@H]2C[C@H](O)[C@@H](CO)O2)c(=O)nc1N`, the MIC90 against Mycobacterium avium [1] turned out to be 100 µg/mL (≈ 255 µM). Besides, the inhibition at 10 µg/mL in the experiment with Mycobacterium avium [3] stood at 10%. For the same compound, the inhibition at 50 µg/mL with Mycobacterium avium [4] came to 60%. In the experiment with Mycobacterium avium [5], the inhibition at 100 µg/mL was 100%.

With `CCCCCC#Cc1cn([C@H]2C[C@H](O)[C@@H](CO)O2)c(=O)[nH]c1=O`, the inhibition at 100 µg/mL with Mycobacterium avium [5] came out at 25%.

In the experiment on Mycobacterium avium [1], `CO[C@H]1/C=C/O[C@@]2(C)Oc3c(C)c(O)c4c(O)c(c(/C=N/N5CCN(C)CC5)c(O)c4c3C2=O)NC(=O)/C(C)=C\C=C\[C@H](C)[C@H](O)[C@@H](C)[C@@H](O)[C@@H](C)[C@H](OC(C)=O)[C@@H]1C` [RIFAMPIN] returned an MIC90 of 2 µg/mL (≈ 2.43 µM). Moreover, the inhibition at 2 µg/mL in the experiment on Mycobacterium avium [2] came out at 90%.

In the case of `CCCCCCCCCCC#Cc1cn([C@H]2C[C@H](O)[C@@H](CO)O2)c(=O)[nH]c1=O`, the inhibition at 50 µg/mL in the experiment on Mycobacterium avium [4] worked out at 0%. For the same compound, the inhibition at 100 µg/mL in the experiment with Mycobacterium avium [5] was 75%.

Take `CCCCCCCCC#Cc1cn([C@H]2C[C@H](O)[C@@H](CO)O2)c(=O)[nH]c1=O`: the inhibition at 100 µg/mL in the experiment on Mycobacterium avium [5] is 30%.

As for `CCCCCCCCCCCCC#Cc1cn([C@H]2C[C@H](O)[C@@H](CO)O2)c(=O)[nH]c1=O`, in the experiment with Mycobacterium avium [4], the inhibition at 50 µg/mL came to 30%. In addition, the inhibition at 100 µg/mL in the experiment with Mycobacterium avium [5] came to 75%.

The values are drawn from ChEMBL document CHEMBL1140381, “Design and studies of novel 5-substituted alkynylpyrimidine nucleosides as potent inhibitors of mycobacteria” (2005).
